Activity calls are given as the source filed them. The rule behind the calls is not given here.
Tests used:
Mus musculus [1] = assay: Antinociceptive activity in po dosed mouse assessed as time of latency at 100 mg/kg, po administered 1 hr before hot plate test; format: functional, organism-based; design: dose 100 mg/kg
A549 [2] = assay: Antitumor activity against human A549 cells xenografted in athymic nu/nu BALB/c mouse assessed as decrease in tumor volume at 5 mg/kg, po administered 5 times weekly for consecutive 39 days relative to paclitaxel; format: functional
In short: (§1)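 A549 cells (5 × 10⁶) injected s.c. into the left flank of BALB/c nu/nu mice, n = 5 per group. At day 8 (nodules ca. 3 mm³), oral dosing at 1 or 5 mg/kg in ethanol:Cremophor EL:water 1:1:18, five times weekly for 39 days. Caliper measurement weekly; volume from length, width and height. Mean ± SE; Dunnett's test versus vehicle.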

A549 [3] = assay: Antitumor activity against human A549 cells xenografted in po dosed athymic nu/nu BALB/c mouse assessed as decrease in tumor volume administered 5 times weekly for consecutive 39 days; format: functional, organism-based; in short: as §1
Mus musculus [4] = assay: Toxicity in athymic nu/nu BALB/c mouse bearing human A549 cells assessed as decrease in body weight at 5 mg/kg, po administered 5 times weekly for consecutive 39 days measured on day 19 to 22 post dosing; conditions: in vivo, 936 h
Mus musculus [5] = assay: Antinociceptive activity in po dosed mouse assessed as time of latency at 10 or 50 mg/kg, po administered 1 hr before hot plate test; format: functional, organism-based; design: dose 50 mg/kg
In short: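 Mice (n = 10 per group) given 10 or 50 mg/kg orally; 1 h later placed on a hot plate at 55 ± 0.5 °C. Latency recorded at 0 and 30 min. Comparison with vehicle control by Dunnett's test; mean ± S.D.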

A549 [6] = assay: Antitumor activity against human A549 cells xenografted in athymic nu/nu BALB/c mouse assessed as tumor growth inhibition at 1 mg/kg, po administered 5 times weekly for consecutive 39 days; format: functional; conditions: A549, 936 h, read-out: GI
Mus musculus [7] = assay: Antinociceptive activity in po dosed mouse assessed as inhibition of acetic acid-induced writhing measured every 5 mins for 20 mins pretreated 1 hr before acetic acid challenge; format: functional, organism-based
In short: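 Mice (n = 7 per group) given 10 or 50 mg/kg orally; 1 h later injected ip with 0.7% (v/v) acetic acid, 10 mL/kg. After a 5-min delay, writhes counted for 20 min. Comparison with vehicle controls by Dunnett's test; mean ± S.D.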

A549 [8] = assay: Antitumor activity against human A549 cells xenografted in athymic nu/nu BALB/c mouse assessed as decrease in tumor weight at 1 mg/kg, po administered 5 times weekly for consecutive 39 days (reference value: 0.358 +/- 0.052 g); format: functional
A549 [9] = assay: Antitumor activity against human A549 cells xenografted in athymic nu/nu BALB/c mouse assessed as tumor growth inhibition at 5 mg/kg, po administered 5 times weekly for consecutive 39 days; format: functional; conditions: A549, 936 h, read-out: GI
A549 [10] = assay: Antitumor activity against human A549 cells xenografted in athymic nu/nu BALB/c mouse assessed as decrease in tumor volume at 1 mg/kg, po administered 5 times weekly for consecutive 39 days (reference value: 224.40 +/- 60.34 mm3); format: functional; in short: as §1
A549 [11] = assay: Antitumor activity against human A549 cells xenografted in athymic nu/nu BALB/c mouse assessed as decrease in tumor weight at 5 mg/kg, po administered 5 times weekly for consecutive 39 days (reference value: 0.358 +/- 0.052 g); format: functional
A549 [12] = assay: Antitumor activity against human A549 cells xenografted in athymic nu/nu BALB/c mouse assessed as decrease in tumor volume at 5 mg/kg, po administered 5 times weekly for consecutive 39 days (reference value: 224.40 +/- 60.34 mm3); format: functional; in short: as §1
Mus musculus [13] = assay: Toxicity in athymic nu/nu BALB/c mouse bearing human A549 cells assessed as change in total body weight at 1 to 5 mg/kg, po administered 5 times weekly for consecutive 39 days; format: organism-based; design: dose 1-5 mg/kg, route oral; conditions: in vivo, 936 h
In short: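 A549 cells (5 × 10⁶ cells/mL) were injected s.c. into the left flank of BALB/c nu/nu nude mice. After 8 days, once nodules were visible (ca. 3 mm³), mice got oral doses in ethanol:Cremophor EL:distilled water (1:1:18) five times per week for 39 days, with vehicle-only controls (n = 5/group). Total body weights were followed over the period (mean ± SE; Dunnett's test versus control).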

[14] = target: Voltage-dependent N-type calcium channel subunit alpha-1B (Homo sapiens, UniProt Q00975); assay: Inhibition of N-type calcium channel alpha 1 B
A549 [15] = assay: Antitumor activity against human A549 cells xenografted in athymic nu/nu BALB/c mouse assessed as decrease in tumor volume at 10 mg/kg, ip administered twice per week for consecutive 39 days (reference value: 224.40 +/- 60.34 mm3); format: functional; conditions: route intraperitoneal
A549 [16] = assay: Antitumor activity against human A549 cells xenografted in athymic nu/nu BALB/c mouse assessed as decrease in tumor weight at 10 mg/kg, ip administered twice per week for consecutive 39 days (reference value: 0.358 +/- 0.052 g); format: functional; conditions: route intraperitoneal
In short: (§2)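 A549 s.c. flank xenografts (5 × 10⁶ cells) in BALB/c nu/nu mice, n = 5. From day 8, given 10 mg/kg ip in ethanol:Cremophor EL:water 1:1:18, twice weekly for 39 days. Excised tumors weighed at the end. Inhibition % = 100 × (C − T)/C using mean tumor weights versus vehicle. Mean ± SE.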

A549 [17] = assay: Antitumor activity against human A549 cells xenografted in athymic nu/nu BALB/c mouse assessed as tumor growth inhibition at 10 mg/kg, ip administered twice per week for consecutive 39 days; format: functional; conditions: 936 h, route intraperitoneal, read-out: GI; in short: as §2
Mus musculus [18] = assay: Toxicity in athymic nu/nu BALB/c mouse bearing human A549 cells assessed as change in total body weight at 10 mg/kg, ip administered twice per week for consecutive 39 days; format: organism-based; design: dose 10 mg/kg, route intraperitoneal; conditions: in vivo, 936 h
In short: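 Mice bearing A549 s.c. flank xenografts, n = 5 per group, given 10 mg/kg ip in ethanol:Cremophor EL:water 1:1:18, twice weekly over 39 days starting day 8. Total body weights tracked through the study and compared with vehicle control. Mean ± SE.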

Sequence of Voltage-dependent N-type calcium channel subunit alpha-1B (Q00975 whole entry): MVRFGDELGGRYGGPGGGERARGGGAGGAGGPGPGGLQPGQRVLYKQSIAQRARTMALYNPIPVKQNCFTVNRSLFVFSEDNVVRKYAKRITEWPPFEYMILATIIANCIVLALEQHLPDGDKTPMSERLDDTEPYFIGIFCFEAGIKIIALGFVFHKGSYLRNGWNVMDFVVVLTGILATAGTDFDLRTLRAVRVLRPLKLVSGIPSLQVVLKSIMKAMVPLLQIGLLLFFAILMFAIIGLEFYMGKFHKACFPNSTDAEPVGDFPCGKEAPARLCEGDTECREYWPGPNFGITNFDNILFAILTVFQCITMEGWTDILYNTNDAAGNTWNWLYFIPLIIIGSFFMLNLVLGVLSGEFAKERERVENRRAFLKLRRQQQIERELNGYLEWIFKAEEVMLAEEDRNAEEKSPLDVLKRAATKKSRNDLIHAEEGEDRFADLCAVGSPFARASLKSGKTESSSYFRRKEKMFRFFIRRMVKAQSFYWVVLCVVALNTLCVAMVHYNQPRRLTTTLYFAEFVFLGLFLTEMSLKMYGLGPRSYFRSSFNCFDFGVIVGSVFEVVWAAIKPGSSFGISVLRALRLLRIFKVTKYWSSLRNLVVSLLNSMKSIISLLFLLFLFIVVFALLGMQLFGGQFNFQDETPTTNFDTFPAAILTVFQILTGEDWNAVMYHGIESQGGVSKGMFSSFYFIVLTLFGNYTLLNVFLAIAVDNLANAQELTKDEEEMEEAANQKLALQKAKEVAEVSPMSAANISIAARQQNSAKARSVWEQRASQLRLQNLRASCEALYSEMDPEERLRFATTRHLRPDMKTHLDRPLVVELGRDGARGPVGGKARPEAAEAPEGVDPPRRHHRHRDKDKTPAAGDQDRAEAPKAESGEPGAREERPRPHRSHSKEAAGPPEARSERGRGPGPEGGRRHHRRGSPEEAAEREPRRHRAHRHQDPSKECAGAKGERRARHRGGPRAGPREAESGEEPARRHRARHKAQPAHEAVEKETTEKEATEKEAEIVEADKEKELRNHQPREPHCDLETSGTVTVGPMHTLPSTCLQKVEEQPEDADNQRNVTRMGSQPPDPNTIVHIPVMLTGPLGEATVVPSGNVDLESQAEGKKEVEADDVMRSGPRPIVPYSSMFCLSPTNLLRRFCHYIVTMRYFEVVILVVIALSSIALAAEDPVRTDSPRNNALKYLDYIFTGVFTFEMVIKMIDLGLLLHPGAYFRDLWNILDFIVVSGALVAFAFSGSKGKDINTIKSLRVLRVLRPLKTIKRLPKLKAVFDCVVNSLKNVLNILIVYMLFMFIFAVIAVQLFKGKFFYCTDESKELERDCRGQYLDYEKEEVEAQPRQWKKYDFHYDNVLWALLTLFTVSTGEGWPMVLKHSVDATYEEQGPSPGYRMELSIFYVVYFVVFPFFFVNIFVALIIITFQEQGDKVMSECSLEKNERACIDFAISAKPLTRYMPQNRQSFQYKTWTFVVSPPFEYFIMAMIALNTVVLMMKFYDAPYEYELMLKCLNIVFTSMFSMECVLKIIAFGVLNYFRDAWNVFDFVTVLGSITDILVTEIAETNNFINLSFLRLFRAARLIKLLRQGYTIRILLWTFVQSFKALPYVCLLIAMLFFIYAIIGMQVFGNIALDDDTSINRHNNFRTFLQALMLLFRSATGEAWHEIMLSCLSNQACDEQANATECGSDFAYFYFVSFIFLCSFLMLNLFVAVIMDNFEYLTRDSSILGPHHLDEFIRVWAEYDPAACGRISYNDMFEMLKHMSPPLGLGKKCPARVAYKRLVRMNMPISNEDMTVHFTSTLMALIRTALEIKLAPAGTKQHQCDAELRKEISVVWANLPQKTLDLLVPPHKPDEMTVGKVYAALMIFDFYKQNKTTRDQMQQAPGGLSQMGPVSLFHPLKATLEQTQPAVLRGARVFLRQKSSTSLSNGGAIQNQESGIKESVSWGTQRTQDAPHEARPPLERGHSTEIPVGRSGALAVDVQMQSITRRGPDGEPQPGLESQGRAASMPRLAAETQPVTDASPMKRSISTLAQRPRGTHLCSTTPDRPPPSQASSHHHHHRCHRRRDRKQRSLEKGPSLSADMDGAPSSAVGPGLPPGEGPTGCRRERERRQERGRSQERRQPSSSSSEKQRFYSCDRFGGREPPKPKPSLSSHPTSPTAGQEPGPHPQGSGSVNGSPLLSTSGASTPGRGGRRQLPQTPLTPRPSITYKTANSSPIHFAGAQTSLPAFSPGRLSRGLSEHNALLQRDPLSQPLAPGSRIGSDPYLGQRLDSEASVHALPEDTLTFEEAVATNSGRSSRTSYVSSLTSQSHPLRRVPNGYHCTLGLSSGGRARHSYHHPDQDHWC

## CC(C)Cc1ccc(C(C)C(=O)O)cc1 (stereo not drawn)
Mus musculus [1]
  Activity: Active

## CN(C)CCCCCN(C)C1=Nc2ccccc2C(CC(=O)NCc2ccccc2)N1c1ccc(-c2ccccc2)cc1.Cl.Cl (stereo not drawn)
A549 [2]
  fold change (FC): 3
A549 [3]
  Activity: Dose-dependent effect
Mus musculus [4]
  Activity: Toxic
Mus musculus [5]
  Activity: inactive
A549 [6]
  inhibition in vivo at 1 mg/kg: 60%
Mus musculus [7]
  Activity: Dose-dependent effect
A549 [8]
  Activity: 0.142 g
A549 [9]
  inhibition in vivo at 5 mg/kg: 67%
A549 [10]
  Activity: 27.05 mm3
A549 [11]
  Activity: 0.12 g
A549 [12]
  Activity: 7.9 mm3
Mus musculus [13]
  Activity: Non-toxic
[14]
  IC50: 4.9 µM

## CC(=O)O[C@H]1C(=O)[C@@]2(C)[C@H]([C@H](OC(=O)c3ccccc3)[C@]3(O)C[C@H](OC(=O)[C@H](O)[C@@H](NC(=O)c4ccccc4)c4ccccc4)C(C)=C1C3(C)C)[C@]1(OC(C)=O)CO[C@@H]1C[C@@H]2O [PACLITAXEL]
A549 [15]
  Activity: 22.9 mm3
A549 [16]
  Activity: 0.17 g
A549 [17]
  inhibition in vivo at 10 mg/kg: 53%
Mus musculus [18]
  Activity: Non-toxic
